Source: PMC3249179 (European Journal of Clinical Pharmacology, 2011)
Where two headings read alike, the source gives them in different places. Marks after values point to notes of the source that are not given here.

Legend:
[1] = assay type: in vivo, healthy Japanese male volunteers; conditions: for AUC ratio (period II/period I) / CL/F ratio (period II/period I) / Cmax ratio (period II/period I) / t1/2,z ratio (period II/period I) / tmax difference (period II − period I): APZ + FLV vs APZ alone; for AUC ratio (period II/period I) / CL/F ratio (period II/period I) / Cmax ratio (period II/period I) / t1/2,z ratio (period II/period I): geometric mean ratio; for tmax difference (period II − period I): mean difference
In short: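 Healthy Japanese men aged 20–40 y (BMI 18.5–25.0), CYP2D6-genotyped from blood DNA; 7 per genotype randomly selected. Period I: 3 mg APZ tablet orally, fasting; 34-day washout. Fluvoxamine pretreatment 6 days, then APZ given at SSRI steady state, fluvoxamine continued 14 days. Heparinized plasma sampled predose to 336 h, stored −20°C; APZ and DAPZ by LC-MS/MS. Mean ± SD; per-subject period II/I GMR.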

[2] = APZ 3 mg with CYP3A4 inhibitor itraconazole 100 mg; Japanese EM subjects; cited from earlier work
[3] = assay type: in vivo, healthy Japanese male volunteers; conditions: for AUC ratio (period II/period I) / CL/F ratio (period II/period I) / Cmax ratio (period II/period I) / t1/2,z ratio (period II/period I) / tmax difference (period II − period I): APZ + PRX vs APZ alone; for AUC ratio (period II/period I) / CL/F ratio (period II/period I) / Cmax ratio (period II/period I) / t1/2,z ratio (period II/period I): geometric mean ratio; for tmax difference (period II − period I): mean difference
CYP2D6 [4] = test: Calculation of the contribution of CYP2D6 to APZ metabolism; set-up: species or system healthy Japanese male volunteers; conditions: before CYP inhibition
[5] = cited from earlier work
CYP2D6 [6] = conditions: coadministration of FLV (100 mg q.d.); cited from earlier work
CYP3A4 [7] = tested on: CYP3A4; set-up: species or system healthy Japanese male volunteers; conditions: FLV 100 mg/day, calculated from APZ CL/F
CYP3A4 [8] = conditions: coadministration of FLV (100 mg q.d.); cited from earlier work
[9] = clinical doses of PRX (20–30 mg q.d.); cited from earlier work
[10] = CYP2D6 EM, APZ + FLV 100 mg/day (period II), single oral 3 mg APZ, mean ± SD
[11] = CYP2D6 EM, APZ alone (period I), FLV group, single oral 3 mg APZ, mean ± SD
[12] = CYP2D6 IM, APZ + FLV 100 mg/day (period II), single oral 3 mg APZ, mean ± SD
[13] = CYP2D6 IM, APZ alone (period I), FLV group, single oral 3 mg APZ, mean ± SD
[14] = male, human, plasma, oral, 3 mg
[15] = CYP2D6 EM, APZ + PRX 20 mg/day (period II), single oral 3 mg APZ, mean ± SD
[16] = CYP2D6 EM, APZ alone (period I), PRX group, single oral 3 mg APZ, mean ± SD
[17] = CYP2D6 IM, APZ + PRX 20 mg/day (period II), single oral 3 mg APZ, mean ± SD
[18] = CYP2D6 IM, APZ alone (period I), PRX group, single oral 3 mg APZ, mean ± SD

SMILES: O=C1CCc2ccc(OCCCCN3CCN(c4cccc(Cl)c4Cl)CC3)cc2N1 [Aripiprazole, aripiprazole]
- CL/F [1, 10]: 2.03 ± 0.46 L/h
- AUC ratio (period II/period I) ([1]; CYP2D6 EM): 1.63^a
- CL/F ratio (period II/period I) ([1]; CYP2D6 EM): 0.61^a
- Cmax ratio (period II/period I) ([1]; CYP2D6 EM): 1.39^a
- t1/2,z ratio (period II/period I) ([1]; CYP2D6 EM): 1.44^a
- CL/F [1, 11]: 3.30 ± 0.59 L/h
- decrease in CL/F by coadministration of fluvoxamine ([1]; CYP2D6 EMs): 39%
- CL/F [1, 12]: 1.26 ± 0.35 L/h
- AUC ratio (period II/period I) ([1]; CYP2D6 IM): 1.65^a
- CL/F ratio (period II/period I) ([1]; CYP2D6 IM): 0.60^a
- Cmax ratio (period II/period I) ([1]; CYP2D6 IM): 1.27^a
- t1/2,z ratio (period II/period I) ([1]; CYP2D6 IM): 1.49^a
- tmax difference (period II − period I) ([1]; CYP2D6 IM): 0.00^b h
- CL/F [1, 13]: 2.10 ± 0.69 L/h
- decrease in CL/F by coadministration of fluvoxamine ([1]; CYP2D6 IMs): 40%
- decrease in CL/F in period II (FLV) compared with period I ([1]; both the IM and EM subjects): approximately 40%
- AUC [1, 14]: 1540 ng·h/mL
- Cmax [1, 14]: 15.3 ± 3.4 ng/mL
- half-life [1, 14]: 105 ± 6.8 h
- tmax ([1]; male, human, plasma, oral, 3 mg, tmax, CYP2D6 IM, APZ alone (period I), FLV group, single oral 3 mg APZ, mean ± SD): 3 ± 1.8 h
- AUC ([1]; male, human, plasma, po, 3 mg): 935 ± 173 ng·h/mL
- Cmax ([1]; male, human, plasma, po, 3 mg): 14.7 ± 2.9 ng/mL
- decrease in CL/F [2]: 27%
- decrease in CL/F by coadministration of PRX ([3]; CYP2D6 EM subjects): 58%
- increase in Cmax by coadministration of PRX ([3]; CYP2D6 EM subjects): 39%
- CL/F [3, 15]: 2.22 ± 0.31 L/h
- AUC ratio (period II/period I) ([3]; CYP2D6 EM): 2.40^a
- CL/F ratio (period II/period I) ([3]; CYP2D6 EM): 0.42^a
- Cmax ratio (period II/period I) ([3]; CYP2D6 EM): 1.39^a
- t1/2,z ratio (period II/period I) ([3]; CYP2D6 EM): 1.83^a
- CL/F [3, 16]: 5.42 ± 1.25 L/h
- decrease in CL/F by coadministration of PRX ([3]; CYP2D6 IM subjects): 23%
- CL/F [3, 17]: 1.78 ± 0.20 L/h
- AUC ratio (period II/period I) ([3]; CYP2D6 IM): 1.30^a
- CL/F ratio (period II/period I) ([3]; CYP2D6 IM): 0.77^a
- Cmax ratio (period II/period I) ([3]; CYP2D6 IM): 1.27^a
- t1/2,z ratio (period II/period I) ([3]; CYP2D6 IM): 1.21^a
- CL/F [3, 18]: 2.32 ± 0.33 L/h
- interindividual variability in CL/F ([3]; EM subjects of PRX group, APZ alone): 23 % CV
- interindividual variability in CL/F ([3]; EM subjects, coadministration of PRX): 14 % CV
- interindividual variability in CL/F ([3]; IM subjects of PRX group, APZ alone): 14 % CV
- AUC [3, 14]: 1320 ng·h/mL
- Cmax [3, 14]: 14.5 ± 3.4 ng/mL
- half-life [3, 14]: 107 ± 18.9 h
- tmax ([3]; male, human, plasma, oral, 3 mg, tmax, CYP2D6 IM, APZ alone (period I), PRX group, single oral 3 mg APZ, mean ± SD): 3.3 ± 1.6 h
- tmax ([3]; male, human, plasma, oral, tmax, coadministration of APZ with PRX in period II): ~2 h
- AUC ([3]; male, human, plasma, po, 3 mg): 582 ± 150 ng·h/mL
- Cmax ([3]; male, human, plasma, po, 3 mg): 12.6 ± 2.6 ng/mL
- half-life ([3]; male, human, plasma, po, 3 mg): 60.7 ± 9.2 h
- percent contribution of CYP2D6 to total CL/F (metabolic activity) of APZ (CYP2D6 [4]; CYP2D6 EM, FLV coadministration group): 40%
- percent contribution of CYP2D6 to total CL/F (metabolic activity) of APZ (CYP2D6 [4]; CYP2D6 EM, PRX coadministration group): 62%
- percent contribution of CYP2D6 to total CL/F (metabolic activity) of APZ (CYP2D6 [4]; CYP2D6 IM, FLV coadministration group): 18%
- percent contribution of CYP2D6 to total CL/F (metabolic activity) of APZ (CYP2D6 [4]; CYP2D6 IM, PRX coadministration group): 24%

SMILES: O=c1ccc2ccc(OCCCCN3CCN(c4cccc(Cl)c4Cl)CC3)cc2[nH]1 [Dehydroaripiprazole, dehydroaripiprazole]
- excretion in urine and feces [5]: almost no
- Cmax [1, 10]: 1.6 ± 0.2 ng/mL
- t1/2,z [1, 10]: 227.8 ± 63.2 h
- tmax [1, 10]: 72.0 ± 0.0 h
- AUC ratio (period II/period I) ([1]; CYP2D6 EM): 2.05^a
- Cmax ratio (period II/period I) ([1]; CYP2D6 EM): 1.23^a
- t1/2,z ratio (period II/period I) ([1]; CYP2D6 EM): 2.00^a
- tmax difference (period II − period I) ([1]; CYP2D6 EM): 12.00^b h
- Cmax [1, 11]: 1.3 ± 0.3 ng/mL
- t1/2,z [1, 11]: 115.0 ± 39.6 h
- tmax [1, 11]: 60.0 ± 13.1 h
- Cmax [1, 12]: 1.2 ± 0.3 ng/mL
- tmax [1, 12]: 157.7 ± 36.3 h
- Cmax ratio (period II/period I) ([1]; CYP2D6 IM): 0.95^a
- tmax difference (period II − period I) ([1]; CYP2D6 IM): 37.71^b h
- Cmax [1, 13]: 1.2 ± 0.3 ng/mL
- tmax [1, 13]: 120.0 ± 41.6 h
- Cmax [3, 15]: 0.9 ± 0.1 ng/mL
- tmax [3, 15]: 89.1 ± 38.5 h
- AUC ratio (period II/period I) ([3]; CYP2D6 EM): 1.21
- Cmax ratio (period II/period I) ([3]; CYP2D6 EM): 0.67
- t1/2,z ratio (period II/period I) ([3]; CYP2D6 EM): 1.91
- tmax difference (period II − period I) ([3]; CYP2D6 EM): 37.71 h
- Cmax [3, 16]: 1.3 ± 0.3 ng/mL
- t1/2,z [3, 16]: 86.1 ± 10.7 h
- tmax [3, 16]: 51.4 ± 16.6 h
- Cmax [3, 17]: 0.8 ± 0.1 ng/mL
- tmax [3, 17]: 133.7 ± 27.2 h
- AUC ratio (period II/period I) ([3]; CYP2D6 IM): 0.89
- Cmax ratio (period II/period I) ([3]; CYP2D6 IM): 0.88
- t1/2,z ratio (period II/period I) ([3]; CYP2D6 IM): 0.73
- tmax difference (period II − period I) ([3]; CYP2D6 IM): 30.71 h
- Cmax [3, 18]: 1.0 ± 0.2 ng/mL
- tmax [3, 18]: 103.0 ± 38.7 h

SMILES: COCCCC/C(=N\OCCN)c1ccc(C(F)(F)F)cc1 [FLV, fluvoxamine]
- effect on the PK of desipramine and metoprolol (CYP2D6 substrates) (CYP2D6 [6]): without significantly affecting
- percent inhibition of CYP3A4 by coadministration of FLV (CYP3A4 [7]; CYP2D6 EM subjects): 64%
- percent inhibition of CYP3A4 by coadministration of FLV (CYP3A4 [7]; CYP2D6 IM subjects): 48%
- increase in blood concentration of CYP3A4 substrates (CYP3A4 [8]): several-fold

SMILES: Fc1ccc([C@@H]2CCNC[C@H]2COc2ccc3c(c2)OCO3)cc1 [PRX, paroxetine]
- steady-state blood concentrations [9]: 35 to 43 ng/mL
